Results on 17 compounds are retold here after ChEMBL document CHEMBL1135284 (Bioorg Med Chem Lett, 2002).

For series [1], the system named is Rattus norvegicus. In words: Activated partial thromboplastin time was determined after (iv) bolus dose of 0.75 mg/kg followed by an infusion of 50 ug/kg/min in rat arterial thrombosis model. Format: functional.
For series [2], the system named is Rattus norvegicus. In words: Mean occlusion time after (iv) bolus dose of 0.75 mg/kg followed by an infusion of 50 ug/kg/min was determined in rat arterial thrombosis model. Format: functional.
Series [3] relates to Rattus norvegicus. In words: Thrombin time was determined after (iv) bolus dose of 0.75 mg/kg followed by an infusion of 50 ug/kg/min in rat arterial thrombosis model. The format is functional.
The nature of series [4]: Oral bioavailability. Format: ADME, organism-based. Conditions: rat, in vivo. In a few lines:
(§1)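 Conscious rats dosed by oral route (30 mg/kg) and iv bolus (0.15 mg/kg). Thrombin time tracked over time after each dose. %F derived by comparing areas under the TT-versus-time curves for the two routes.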

Series [5] in a line: Bioavailability was reported. Conditions: rat, in vivo. Format: ADME, organism-based. In a few lines: as §1

Bounds are passed on as bounds.

In the series on Rattus norvegicus [1], `N[C@H]1CC[C@H](CNC(=O)[C@@H]2CC[C@H]3CN(S(=O)(=O)C(c4ccccc4)c4ccccc4)CC(=O)N32)CC1` yielded an aPTT of 44 s. Besides, the MOT in the series with Rattus norvegicus [2] is listed as more than 60 min. The compound also came in with a TT in the series on Rattus norvegicus [3] of 216 s.

In the series on Rattus norvegicus [1], `N/C(=N/O)N1CCC(CNC(=O)[C@@H]2CC[C@H]3CN(S(=O)(=O)CC(c4ccccc4)c4ccccc4)CC(=O)N32)CC1` showed an aPTT of 26 s. The compound further came in with an MOT in the series with Rattus norvegicus [2] of 45 min. Also, in series [4], the bioavailability turned out to be 0.7%. In the series with Rattus norvegicus [3], this compound came in with a TT of 148 s.

With `Nc1ccc(CNC(=O)[C@@H]2CC[C@H]3CN(S(=O)(=O)CC(c4ccccc4)c4ccccc4)CC(=O)N32)cn1`, the aPTT with Rattus norvegicus [1] came to 19 s. This compound had an MOT in the series with Rattus norvegicus [2] of 30 min. This compound also yielded a TT in the series with Rattus norvegicus [3] of 51 s.

Regarding `N=C(N)N1CCC(CNC(=O)[C@@H]2CC[C@H]3CN(C(=O)CC(c4ccccc4)c4ccccc4)CC(=O)N32)CC1`, the aPTT in the series on Rattus norvegicus [1] turned out to be 29 s. The MOT in the series with Rattus norvegicus [2] stood at 21 min. Also, the TT with Rattus norvegicus [3] was 85 s.

`N/C(=N/O)N1CCC(CNC(=O)[C@@H]2CC[C@H]3CN(C(=O)CC(c4ccccc4)c4ccccc4)CC(=O)N32)CC1` showed an aPTT in the series on Rattus norvegicus [1] of 23 s. The same compound yielded an MOT in the series on Rattus norvegicus [2] of 35 min. The TT in the series on Rattus norvegicus [3] is recorded as 63 s.

Turning to `N=C(N)[C@H]1CC[C@H](CNC(=O)[C@@H]2CC[C@H]3CN(S(=O)(=O)C(c4ccccc4)c4ccccc4)CC(=O)N32)CC1`, the aPTT with Rattus norvegicus [1] is on record as 54 s. The compound further came in with an MOT in the series on Rattus norvegicus [2] of 44 min. Besides, the bioavailability in series [4] turned out to be 0.1%. Besides, in the series on Rattus norvegicus [3], the TT was 724 s.

In turn, `Cc1nc(N)ccc1CNC(=O)[C@@H]1CC[C@H]2CN(S(=O)(=O)C(c3ccccc3)c3ccccc3)CC(=O)N21` had an aPTT in the series on Rattus norvegicus [1] of 27 s. The compound further had an MOT in the series on Rattus norvegicus [2] of more than 60 min. In addition, the TT in the series with Rattus norvegicus [3] is listed as 102 s.

`N/C(=N\O)N1CCC(CNC(=O)[C@@H]2CC[C@H]3CN(S(=O)(=O)Cc4ccccc4)CC(=O)N32)CC1` had a bioavailability in series [4] of approximately 0.5%.

In the case of `N/C(=N/O)N1CCC(CNC(=O)[C@@H]2CC[C@H]3CN(S(=O)(=O)C(c4ccccc4)c4ccccc4)CC(=O)N32)CC1`, the aPTT with Rattus norvegicus [1] was 28 s. Besides, in the series with Rattus norvegicus [2], the MOT amounted to 46 min. Moreover, in series [4], the bioavailability turned out to be 1.9%. Moreover, the TT in the series with Rattus norvegicus [3] is 230 s.

As to `N[C@H]1CC[C@H](CNC(=O)[C@@H]2CC[C@H]3CN(S(=O)(=O)CC(c4ccccc4)c4ccccc4)CC(=O)N32)CC1`, the aPTT in the series with Rattus norvegicus [1] is 35 s. In the series with Rattus norvegicus [2], this compound gave an MOT of 37 min. This compound also returned a bioavailability in series [5] of 1.5%. The compound also displayed a TT with Rattus norvegicus [3] of 150 s.

In the series with Rattus norvegicus [1], `N=C(N)N1CCC(CNC(=O)[C@@H]2CC[C@H]3CN(S(=O)(=O)CC(c4ccccc4)c4ccccc4)CC(=O)N32)CC1` gave an aPTT of 35 s. Further, in the series with Rattus norvegicus [2], the MOT turned out to be 36 min. Further, in series [4], the bioavailability was 2.2%. Also, in the series with Rattus norvegicus [3], the TT turned out to be 214 s.

For the compound `Cc1cc(C(=N)N)ccc1CNC(=O)[C@@H]1CC[C@H]2CN(S(=O)(=O)C(c3ccccc3)c3ccccc3)CC(=O)N21`, the aPTT in the series on Rattus norvegicus [1] is on record as 42 s. The MOT in the series with Rattus norvegicus [2] is more than 60 min. In the series on Rattus norvegicus [3], this compound gave a TT of 354 s.

The compound `N/C(=N/O)N1CCC(CNC(=O)[C@@H]2CC[C@H]3CN(S(=O)(=O)CCc4ccccc4)CC(=O)N32)CC1` showed an aPTT in the series on Rattus norvegicus [1] of 25 s. For the same compound, the MOT in the series on Rattus norvegicus [2] was found to be 49 min. For the same compound, the bioavailability in series [4] was found to be 2.7%. Besides, the TT in the series with Rattus norvegicus [3] stood at 146 s.

Consider `N=C(N)c1ccc(CNC(=O)[C@@H]2CC[C@H]3CN(S(=O)(=O)Cc4ccccc4)CC(=O)N32)cc1`, for which, in series [4], the bioavailability is approximately 0.5%.

Turning to `N=C(N)c1ccc(CNC(=O)[C@@H]2CC[C@H]3CN(S(=O)(=O)CC(c4ccccc4)c4ccccc4)CC(=O)N32)cc1`, the aPTT with Rattus norvegicus [1] is reported as 74 s. The MOT in the series with Rattus norvegicus [2] is given as more than 60 min. In the series with Rattus norvegicus [3], this compound displayed a TT of 636 s.

`N=C(N)c1ccc(CNC(=O)[C@@H]2CC[C@H]3CN(S(=O)(=O)C(c4ccccc4)c4ccccc4)CC(=O)N32)cc1` returned an aPTT in the series with Rattus norvegicus [1] of 54 s. The same compound displayed an MOT in the series on Rattus norvegicus [2] of 51 min. The compound further gave a TT in the series on Rattus norvegicus [3] of 631 s.

`N=C(N)N1CCC(CNC(=O)[C@@H]2CC[C@H]3CN(S(=O)(=O)C(c4ccccc4)c4ccccc4)CC(=O)N32)CC1` came in with an aPTT in the series with Rattus norvegicus [1] of 28 s. The MOT with Rattus norvegicus [2] came to 52 min. The same compound returned a TT with Rattus norvegicus [3] of 154 s.

As usually defined, the bioavailability is dose-corrected exposure relative to a reference, in per cent. Read a high bioavailability as much systemic uptake.
